Converted amounts (≈) assume the structure as drawn. “Also recorded” adds a separate entry of the source.
Legend:
M. tuberculosis BioA = target: T1, M. tuberculosis BioA (Mycobacterium tuberculosis, UniProt P9WQ81); assay: biochemical; format: biochemical
T1 sequence (P9WQ81 1-437): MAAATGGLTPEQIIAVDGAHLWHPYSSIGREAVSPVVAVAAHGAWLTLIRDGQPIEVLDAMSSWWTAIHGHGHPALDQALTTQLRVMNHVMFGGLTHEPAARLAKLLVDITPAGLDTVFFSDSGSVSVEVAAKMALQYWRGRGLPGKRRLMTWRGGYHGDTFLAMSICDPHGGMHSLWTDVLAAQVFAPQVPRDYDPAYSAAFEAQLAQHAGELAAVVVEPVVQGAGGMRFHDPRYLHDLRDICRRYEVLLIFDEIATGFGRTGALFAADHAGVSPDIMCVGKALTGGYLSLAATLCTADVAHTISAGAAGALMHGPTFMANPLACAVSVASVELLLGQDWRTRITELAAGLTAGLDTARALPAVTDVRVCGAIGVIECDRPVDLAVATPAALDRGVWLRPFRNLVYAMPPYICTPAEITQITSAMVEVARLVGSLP

M. tuberculosis H37Rv [1] = format: cell-based, Mycobacterium tuberculosis
M. tuberculosis H37Rv [2] = assay: microbe, parasite or virus in culture; format: cell-based; conditions: Mycobacterium tuberculosis, read-out: MIC90 in Sauton's medium
[3] = system: Chinese hamster ovary cell line (CHO); assay: Cytotoxicity assay; format: cell-based; conditions: at 50 μg/mL
In short: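 CHO cells were grown in DMEM with 10% FBS and 1X antibiotic-antimycotic, then seeded at 1×10^4 cells per well. They were exposed to the test compound at 1 μg/mL to 200 μg/mL for 48 h. 0.01% resazurin dye was then added to measure cell viability.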

| SMILES | Percent inhibition of BioA at 100 μg/mL (M. tuberculosis BioA) | MIC90 (μM) for M. tuberculosis growth inhibition (M. tuberculosis H37Rv [1]) [µM] | MIC90 (μg/mL) for M. tuberculosis growth inhibition (M. tuberculosis H37Rv [1]) [µg/mL] | IC50 (M. tuberculosis BioA; IC50 (μM) BioA) [µM] | IC50 (M. tuberculosis BioA; IC50 (μg/mL) BioA, mean ± SD) [µM] | MIC90 (M. tuberculosis H37Rv [2]) [mg/L] | Toxicity in CHO cell line [3] |
| --- | --- | --- | --- | --- | --- | --- | --- |
| O=C(O)c1ccc(C=NNC(=O)c2cccc3ccccc23)cc1 [Compound X21] | weak inhibition; also recorded: poor inhibition | 7.86 | 2.5 |  |  |  |  |
| CC1(c2ccc(S(=O)(=O)c3ccccc3)cc2)OC(=O)C=CC1=O (stereo not shown) [Compound A65, 6-methyl-6-[4-(phenylsulfonyl)phenyl]-2H-pyran-2,5(6H)-dione] |  |  |  | 114 | 114 | 80 (≈ 234 µM) | moderate toxicity |
